Reference: ChEMBL document CHEMBL1126583, “Potent quinoxaline-spaced phosphono alpha-amino acids of the AP-6 type as competitive NMDA antagonists: synthesis and biological evaluation” (J Med Chem, 1993)
pIC50: −log10 of the molar value.

Assays:
[1] = target: Glutamate NMDA receptor; experiment: Tested for binding affinity against NMDA receptor, from rat synaptic membrane, using [3H]-CPP as the radioligand.
Method in brief: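 Rat whole-brain crude synaptic membranes, Triton X-100 treated and frozen at -70 °C; 0.2–0.5 mg protein incubated 15 min at 23 °C with 8 nM [3H]CPP in 50 mM Tris HCl pH 7.6. Nonspecific binding defined with 1.0 mM NMDA. Bound ligand separated by centrifugation and counted by scintillation. Triplicates, 5–10 concentrations; IC50 with 95% confidence limits.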

[2] = target: Glutamate NMDA receptor; experiment: Tested for binding affinity against NMDA receptor, from rat synaptic membrane, using [3H]TCP as the radioligand.
Method in brief: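 Stimulated binding assay on rat whole-brain synaptic membranes in 5.0 mM Tris HCl pH 7.4. […] 100 μM MK-801 defines nonspecific binding. Filtration through PEI-soaked glass-fiber filters, then scintillation counting. Triplicates, 5–10 concentrations; IC50 with 95% confidence limits.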

[3] = target: Glutamate NMDA receptor; experiment: Tested for binding affinity against NMDA receptor, from rat synaptic membrane, using [3H]glycine as the radioligand.
Method in brief: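 Rat whole-brain synaptic membranes washed and resuspended in 50 mM Tris citrate. Separation by centrifugation, then scintillation counting.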

| pIC50 [1] | pIC50 [2] | pIC50 [3] | Compound |
| --- | --- | --- | --- |
| < 6.00 | – | – | NC(Cc1nc2ccccc2nc1CCP(=O)(O)O)C(=O)O (configuration not stated) |
| 7.65 | 4.79 | – | Cc1cc2nc(CC(N)C(=O)O)c(CP(=O)(O)O)nc2cc1C (configuration not stated) |
| 8.19 | 5.25 | – | NC(Cc1nc2cc3ccccc3cc2nc1CP(=O)(O)O)C(=O)O (configuration not stated) |
| 6.78 | – | – | NC(Cc1nc2cc(F)c(F)cc2nc1CP(=O)(O)O)C(=O)O (configuration not stated) |
| 7.42 | 4.86 | 5.74 | NC(Cc1nc2ccc(Cl)cc2nc1CP(=O)(O)O)C(=O)O (configuration not stated) |
| 7.62 | 5.07 | < 4.00 | NC(Cc1nc2cc(Cl)ccc2nc1CP(=O)(O)O)C(=O)O (configuration not stated) |
| < 6.00 | – | – | CCOC(=O)C(N)Cc1nc2ccccc2nc1CP(=O)(O)O (configuration not stated) |
| 6.08 | – | – | COc1cc2nc(CC(N)C(=O)O)c(CP(=O)(O)O)nc2cc1OC (configuration not stated) |
| 6.61 | – | – | NC(Cc1nc2c(Cl)ccc(Cl)c2nc1CP(=O)(O)O)C(=O)O (configuration not stated) |
| 6.95 | – | < 4.00 | O=C(O)C1CN(CCCP(=O)(O)O)CCN1 (configuration not stated) |
| < 6.00 | – | – | NC(Cc1nc2ccccc2nc1/C=C/P(=O)(O)O)C(=O)O (configuration not stated) |
| < 6.00 | – | – | NC(Cc1cc2nccnc2cc1CP(=O)(O)O)C(=O)O (configuration not stated) |
| 8.47 | 4.93 | 6.21 | NC(Cc1nc2cc(Cl)c(Cl)cc2nc1CP(=O)(O)O)C(=O)O (configuration not stated) |
| < 6.00 | – | – | NC(Cc1nc2ccccc2nc1CP(=O)(O)O)C(=O)O (single isomer, unassigned; (+)) |
| 6.92 | 4.55 | 5.33 | NC(Cc1nc2ccccc2nc1CP(=O)(O)O)C(=O)O (stereo in doubt; 7) |
| 7.53 | 4.68 | – | NC(Cc1nc2ccccc2nc1CP(=O)(O)O)C(=O)O (stereo in doubt; 9) |
| 7.55 | 4.65 | < 4.00 | O=C(O)[C@@H]1C[C@H](CP(=O)(O)O)CCN1 [SELFOTEL] |

| Compound | pIC50 [1] | pIC50 [2] | pIC50 [3] |
| --- | --- | --- | --- |
| NC(CCCCCP(=O)(O)O)C(=O)O (configuration not stated) [AP-7] | – | 3.52 | – |
